28 compounds from ChEMBL document CHEMBL1129423, “Hypoglycemic activity of a series of alpha-alkylthio and alpha-alkoxy carboxylic acids related to ciglitazone” (J Med Chem, 1996) can be followed below.

The subject of test [1] is Mus musculus. Nature of the test: In vivo hypoglycemic activity expressed as percent glucose normalization in ob/ob mice at 0.1 mg/Kg. In kind it is functional. The essentials: (§1)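 ob/ob mice received oral gavage once daily for 4 days in 0.25% (w/v) methylcellulose in water. Retro-orbital blood was taken before treatment and 24 h after the fourth dose. Glucose was measured by the hexokinase UV method. Results are % glucose normalization relative to vehicle (0%) and englitazone 100 mg/kg (100%), with significance at p<0.05.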

Test [2] concerns Mus musculus. Nature of the test: In vivo hypoglycemic activity expressed as percent glucose normalization in ob/ob mice at 1 mg/Kg. In kind it is functional. Put shortly:
as §1

For test [3], the system named is Mus musculus. As to the kind of experiment: In vivo hypoglycemic activity expressed as percent glucose normalization in ob/ob mice at 0.01 mg/Kg. It is filed as functional. The essentials: as §1
In test [4] the test system is Mus musculus. Nature of the test: In vivo hypoglycemic activity expressed as percent glucose normalization in db/db mice at 0.01 mg/Kg. In kind it is functional.
The test system of test [5] is Mus musculus. Nature of the test: In vivo hypoglycemic activity expressed as percent glucose normalization in db/db mice at 0.25 mg/Kg. It is filed as functional.
In test [6] the test system is Mus musculus. As to the kind of experiment: In vivo hypoglycemic activity expressed as percent glucose normalization in db/db mice at 5 mg/Kg. It is filed as functional.
Test [7] concerns Mus musculus. Nature of the test: In vivo hypoglycemic activity expressed as percent glucose normalization in db/db mice at 0.05 mg/Kg. It is filed as functional.
Test [8] relates to Mus musculus. Nature of the test: In vivo hypoglycemic activity expressed as percent glucose normalization in db/db mice at 0.1 mg/Kg. It is filed as functional.
For test [9], the system named is Mus musculus. As to the kind of experiment: In vivo hypoglycemic activity expressed as percent glucose normalization in db/db mice at 1 mg/Kg. It is filed as functional.
In test [10] the test system is Mus musculus. Nature of the test: In vivo hypoglycemic activity expressed as percent glucose normalization in db/db mice at 0.5 mg/Kg. It is filed as functional.
Test [11] deals with Mus musculus. Nature of the test: In vivo hypoglycemic activity expressed as percent glucose normalization in ob/ob mice at 0.01 mg/Kg; Inactive. In kind it is functional, organism-based. The essentials: as §1
The test system of test [12] is Mus musculus. Nature of the test: In vivo hypoglycemic activity expressed as percent glucose normalization in db/db mice at 2.5 mg/Kg. In kind it is functional.
The test system of test [13] is Mus musculus. As to the kind of experiment: In vivo hypoglycemic activity expressed as percent glucose normalization in db/db mice at 0.05 mg/Kg; Inactive. It is filed as functional, organism-based.
Test [14] has as its system Mus musculus. Nature of the test: In vivo hypoglycemic activity expressed as percent glucose normalization in db/db mice at 5 mg/Kg; Not tested. In kind it is functional.
In test [15] the test system is Mus musculus. Nature of the test: In vivo hypoglycemic activity expressed as percent glucose normalization in db/db mice at 0.1 mg/Kg; Inactive. In kind it is functional, organism-based.

Activity calls are given as the source filed them. The calls are words filed in the database; no cut-off is given here.

With `Cc1ccccc1-c1nc(Cc2cc3cc(CC4SC(=O)NC4=O)ccc3o2)c(C)o1` (stereo not drawn), the figures for the Glucose normalisation in the test with Mus musculus [1], with Mus musculus [2] and in the test with Mus musculus [3] were 91%, 100% and 11%, respectively.

Take `CCOC(Cc1ccc2oc(Cc3nc(-c4ccccc4)oc3C)cc2c1)C(=O)O` (stereo not drawn): the Glucose normalisation with Mus musculus [4] amounted to 69%; in the test with Mus musculus [5], 100%; in the test on Mus musculus [6] it was 100%; with Mus musculus [7], 97%; with Mus musculus [8], 100%.

As to `C#CCOC(Cc1ccc2oc(Cc3nc(-c4ccccc4)oc3C)cc2c1)C(=O)O` (stereo not drawn), the Glucose normalisation with Mus musculus [9] is recorded as 74%; with Mus musculus [6], 100%.

Regarding `CCOC(Cc1ccc2oc(Cc3nc(-c4cccs4)oc3C)cc2c1)C(=O)O` (stereo not drawn), the Glucose normalisation in the test with Mus musculus [4] was 98%; with Mus musculus [9], 100%; in the test on Mus musculus [7], 100%; with Mus musculus [8] it was 100%.

Regarding `CSC(Cc1ccc2oc(Cc3nc(-c4ccccc4)oc3C)cc2c1)C(=O)O` (stereo not drawn), the Glucose normalisation with Mus musculus [10] worked out at 100%; in the test with Mus musculus [9], 89%; with Mus musculus [5], 16%; in the test with Mus musculus [8], 26%.

For `CCCOC(Cc1ccc2oc(Cc3nc(-c4ccccc4)oc3C)cc2c1)C(=O)O` (stereo not drawn), the Glucose normalisation in the test with Mus musculus [4] is 43%; in the test on Mus musculus [9] it was 100%; in the test with Mus musculus [6], 100%; in the test with Mus musculus [7] it was 76%; with Mus musculus [8] it was 100%.

`Cc1oc(C2CCCCC2)nc1Cc1cc2cc(CC3SC(=O)NC3=O)ccc2o1` (stereo not drawn): the Glucose normalisation in the test with Mus musculus [1] worked out at 90%; in the test on Mus musculus [2] it was 100%. The Glucose normalisation result in the test on Mus musculus [11] was “inactive”.

Turning to `CCSC(Cc1ccc2oc(Cc3nc(-c4ccccc4)oc3C)cc2c1)C(=O)O` (stereo not drawn), the Glucose normalisation in the test on Mus musculus [10] is recorded as 80%; in the test on Mus musculus [9] it was 60%; in the test with Mus musculus [5], 3%; in the test on Mus musculus [6], 86%.

Turning to `CCO[C@@H](Cc1ccc2oc(Cc3nc(-c4ccccc4)oc3C)cc2c1)C(=O)O`, the Glucose normalisation with Mus musculus [4] worked out at 78%; in the test on Mus musculus [8] it was 100%.

On to `CCOC(Cc1ccc2oc(Cc3nc(-c4ccco4)oc3C)cc2c1)C(=O)O` (stereo not drawn), for which the Glucose normalisation in the test on Mus musculus [4] was found to be 63%; in the test with Mus musculus [9], 100%; in the test with Mus musculus [8] it was 100%.

On to `CCCS[C@@H](Cc1ccc2oc(Cc3nc(-c4ccccc4)oc3C)cc2c1)C(=O)O`, for which the Glucose normalisation with Mus musculus [10] is 52%; in the test on Mus musculus [12], 69%; in the test with Mus musculus [9] it was 91%.

Take `C=CCOC(Cc1ccc2oc(Cc3nc(-c4ccccc4)oc3C)cc2c1)C(=O)O` (stereo not drawn): the Glucose normalisation in the test with Mus musculus [4] is reported as 27%; with Mus musculus [9] it was 85%; with Mus musculus [6], 92%; in the test with Mus musculus [7] it was 91%; in the test with Mus musculus [8], 85%.

As for `Cc1oc(-c2ccccc2)nc1Cc1cc2cc(CC(Sc3ccccc3)C(=O)O)ccc2o1` (stereo not drawn), the Glucose normalisation in the test with Mus musculus [10] stood at 100%; in the test with Mus musculus [9], 90%; in the test on Mus musculus [5], 92%; in the test on Mus musculus [6] it was 70%; with Mus musculus [8], 86%.

On to `Cc1cccc(-c2nc(Cc3cc4cc(CC5SC(=O)NC5=O)ccc4o3)c(C)o2)c1` (stereo not drawn), for which the figures for the Glucose normalisation in the test on Mus musculus [1], with Mus musculus [2] and in the test with Mus musculus [3] were 79%, 100% and 78%, respectively.

For `CCOC(Cc1ccc2oc(Cc3nc(-c4ccc(OC)cc4)oc3C)cc2c1)C(=O)O` (stereo not drawn), the Glucose normalisation came to 46% with Mus musculus [4], 100% with Mus musculus [9] and 100% in the test on Mus musculus [8]. The Glucose normalisation result in the test on Mus musculus [13] was “inactive”.

As to `CCCCCCCCSC(Cc1ccc2oc(Cc3nc(-c4ccccc4)oc3C)cc2c1)C(=O)O` (stereo not drawn), the Glucose normalisation in the test with Mus musculus [10] is listed as 100%; with Mus musculus [9] it was 75%; in the test with Mus musculus [5] it was 99%; with Mus musculus [6] it was 96%; in the test on Mus musculus [8], 14%.

Consider `CCOC(C(=O)O)c1ccc2oc(Cc3nc(-c4ccccc4)oc3C)cc2c1` (stereo not drawn), for which, in the test on Mus musculus [14], the Glucose normalisation turned out to be 9%.

In the case of `CCCSC(Cc1ccc2oc(Cc3nc(-c4ccccc4)oc3C)cc2c1)C(=O)O` (stereo not drawn), the Glucose normalisation in the test on Mus musculus [10] stood at 82%; with Mus musculus [9], 69%; in the test on Mus musculus [5] it was 39%; with Mus musculus [6] it was 94%.

Consider `COC(Cc1ccc2oc(Cc3nc(-c4ccccc4)oc3C)cc2c1)C(=O)O` (stereo not drawn), for which the Glucose normalisation in the test with Mus musculus [4] is listed as 44%; with Mus musculus [9], 100%; in the test with Mus musculus [6], 94%; in the test on Mus musculus [7] it was 82%; in the test on Mus musculus [8] it was 83%.

Regarding `CCO[C@H](Cc1ccc2oc(Cc3nc(-c4ccccc4)oc3C)cc2c1)C(=O)O`, the Glucose normalisation amounted to 16% in the test on Mus musculus [4], 74% in the test on Mus musculus [9] and 19% in the test with Mus musculus [8].

On to `CCCS[C@H](Cc1ccc2oc(Cc3nc(-c4ccccc4)oc3C)cc2c1)C(=O)O`, for which the Glucose normalisation with Mus musculus [10] is on record as 45%; with Mus musculus [12] it was 75%; in the test on Mus musculus [9], 56%.

For `CCOC(CCc1ccc2oc(Cc3nc(-c4ccccc4)oc3C)cc2c1)C(=O)O` (stereo not drawn), the Glucose normalisation with Mus musculus [10] is listed as 75%; in the test on Mus musculus [9] it was 90%; with Mus musculus [5], 13%; in the test with Mus musculus [6], 100%.

In the case of `Cc1oc(-c2ccccc2)nc1Cc1cc2cc(CC3SC(=O)NC3=O)ccc2o1` (stereo not drawn), the figures for the Glucose normalisation in the test on Mus musculus [1] and with Mus musculus [3] were 93% and 76%, respectively.

Turning to `Cc1oc(-c2ccccc2)nc1Cc1cc2cc(CC(OCCCO)C(=O)O)ccc2o1` (stereo not drawn), the Glucose normalisation in the test on Mus musculus [7] stood at 19%; with Mus musculus [8] it was 91%.

For the compound `Cc1oc(-c2ccccc2)nc1Cc1cc2cc(CC(SCc3ccccc3)C(=O)O)ccc2o1` (stereo not drawn), the Glucose normalisation is on record as 93% in the test on Mus musculus [10], 88% with Mus musculus [9], 72% in the test on Mus musculus [5] and 100% in the test with Mus musculus [6]. Moreover, the Glucose normalisation result in the test with Mus musculus [15] was “inactive”.

As to `Cc1oc(-c2ccc(Cl)cc2)nc1Cc1cc2cc(CC3SC(=O)NC3=O)ccc2o1` (stereo not drawn), the Glucose normalisation in the test with Mus musculus [1] is recorded as 100%; in the test with Mus musculus [2], 100%; with Mus musculus [3], 0%.

As to `Cc1oc(-c2cccc(F)c2)nc1Cc1cc2cc(CC3SC(=O)NC3=O)ccc2o1` (stereo not drawn), the values for the Glucose normalisation in the test on Mus musculus [1], with Mus musculus [2] and in the test with Mus musculus [3] were 88%, 100% and 12%, respectively.

With `Cc1oc(-c2ccccc2)nc1Cc1cc2cc(CC(OCc3ccccc3)C(=O)O)ccc2o1` (stereo not drawn), the values for the Glucose normalisation with Mus musculus [4], in the test with Mus musculus [7] and in the test with Mus musculus [8] were 74%, 100% and 100%, respectively.
